Experimental data as given in ChEMBL document CHEMBL3994637, “Broad spectrum anti-infective properties of benzisothiazolones and the parallels in their anti-bacterial and anti-fungal effects” (Bioorg Med Chem Lett, 2017).
≈ marks a conversion by molar mass, not a printed value.

Key:
[1] = test system: Trichophyton mentagrophytes; experiment: Anti-fungal activity against Trichophyton mentagrophytes after 48 hrs by broth microdilution method; format: functional
[2] = test system: Klebsiella pneumoniae; experiment: Antibacterial activity against Klebsiella pneumoniae ATCC 27736 by broth microdilution method; format: functional
How it was run: (§1)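 Bacteria were tested by the NCCLS method in Mueller Hinton broth, with gentamicin and norfloxacin as reference drugs.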

[3] = test system: Plasmodium falciparum; experiment: Antimalarial activity against chloroquine-sensitive Plasmodium falciparum 3D7 after 72 hrs by SYBR Green-1 staining based fluorescence assay; format: functional; conditions: 3D7, 72 h
[4] = test system: Candida albicans; experiment: Anti-fungal activity against Candida albicans after 48 hrs by broth microdilution method; format: functional
[5] = Cytotoxicity against monkey Vero C1008 cells after 72 hrs by MTT assay; format: cell-based; conditions: chlorocebus sabaeus
[6] = test system: Staphylococcus aureus; experiment: Antibacterial activity against gentamicin-resistant Staphylococcus aureus ATCC 33592 by broth microdilution method; format: functional
[7] = test system: Pseudomonas aeruginosa; experiment: Antibacterial activity against Pseudomonas aeruginosa ATCC BAA-427 by broth microdilution method; format: functional; how it was run: as §1
[8] = test system: Sporothrix schenckii; experiment: Anti-fungal activity against Sporothrix schenckii after 48 hrs by broth microdilution method; format: functional
[9] = test system: Cryptococcus neoformans; experiment: Anti-fungal activity against Cryptococcus neoformans after 48 hrs by broth microdilution method; format: functional
[10] = test system: Staphylococcus aureus; experiment: Antibacterial activity against Staphylococcus aureus ATCC 29213 by broth microdilution method; format: functional
[11] = test system: Escherichia coli; experiment: Antibacterial activity against Escherichia coli ATCC 9637 by broth microdilution method; format: functional; conditions: W; how it was run: as §1
[12] = test system: Candida parapsilosis; experiment: Anti-fungal activity against Candida parapsilosis ATCC 22019 after 48 hrs by broth microdilution method; format: functional; conditions: Lodderomyces parapsilosis, ATCC 22019, 48 h
[13] = test system: Staphylococcus aureus; experiment: Antibacterial activity against Staphylococcus aureus ATCC 25923 by broth microdilution method; format: functional
[14] = test system: Aspergillus fumigatus; experiment: Anti-fungal activity against Aspergillus fumigatus after 48 hrs by broth microdilution method; format: functional
[15] = Selectivity index, ratio of CC50 for monkey Vero C1008 cells to IC50 for chloroquine-sensitive Plasmodium falciparum 3D7; format: toxicity; conditions: read-out: Ratio CC50/IC50
[16] = test system: Staphylococcus aureus; experiment: Antibacterial activity against methicillin-resistant Staphylococcus aureus ATCC 700699 by broth microdilution method; format: functional; conditions: Mu50

Row | SMILES | MIC [1] [µg/mL] | MIC [2] [µg/mL] | IC50 [3] [µM] | MIC [4] [µg/mL] | MIC [7] [µg/mL] | MIC [8] [µg/mL] | MIC [9] [µg/mL] | MIC [10] [µg/mL] | MIC [11] [µg/mL] | MIC [12] [µg/mL] | MIC [13] [µg/mL] | MIC [14] [µg/mL] | MIC [16] [µg/mL] | IC50 [2] [µg/mL] | IC50 [4] [µg/mL] | IC50 [7] [µg/mL] | IC50 [8] [µg/mL] | IC50 [9] [µg/mL] | IC50 [10] [µg/mL] | IC50 [11] [µg/mL] | other results
1 | O=c1c2ccccc2sn1-c1ccc(F)cc1 | 12.5 (≈ 51 µM) | > 50 | 0.97 | 12.5 (≈ 51 µM) | > 50 | 12.5 (≈ 51 µM) | 12.5 (≈ 51 µM) | 3.12 (≈ 12.7 µM) | > 50 | 12.5 (≈ 51 µM) | 6.25 (≈ 25.5 µM) | 25 (≈ 102 µM) | 3.12 (≈ 12.7 µM) | – | – | – | – | – | – | – | CC50 at 72 h [5]: 85.4 µM; MIC [6]: 3.12 µg/mL (≈ 12.7 µM); selectivity ratio [15]: 84.4
2 | O=c1c2ccccc2sn1-c1cccc(F)c1 | 12.5 (≈ 51 µM) | > 50 | > 2 | 12.5 (≈ 51 µM) | > 50 | 12.5 (≈ 51 µM) | 12.5 (≈ 51 µM) | 12.5 (≈ 51 µM) | > 50 | 12.5 (≈ 51 µM) | 6.25 (≈ 25.5 µM) | 25 (≈ 102 µM) | 6.25 (≈ 25.5 µM) | – | – | – | – | – | – | – | MIC [6]: 6.25 µg/mL (≈ 25.5 µM)
3 | O=c1c2ccccc2sn1CCn1sc2ccccc2c1=O | 2.9 (≈ 8.83 µM) | > 50 | > 2 | 1.54 (≈ 4.69 µM) | > 50 | 3.5 (≈ 10.7 µM) | 2.2 (≈ 6.7 µM) | 0.4 (≈ 1.22 µM) | > 50 | > 50 | 16.7 (≈ 50.8 µM) | 12.5 (≈ 38.1 µM) | 0.9 (≈ 2.74 µM) | > 50 | 1.51 (≈ 4.6 µM) | > 50 | 2.3 (≈ 7 µM) | 1.4 (≈ 4.26 µM) | 0.3 (≈ 0.913 µM) | > 50 | IC50 [12]: > 50 µg/mL; IC50 [13]: 4.1 µg/mL (≈ 12.5 µM); IC50 [16]: 0.4 µg/mL (≈ 1.22 µM)
4 | O=c1c2ccccc2sn1-c1ccccc1Cl | 12.5 (≈ 47.8 µM) | > 50 | > 2 | 25 (≈ 95.5 µM) | > 50 | 12.5 (≈ 47.8 µM) | 12.5 (≈ 47.8 µM) | 12.5 (≈ 47.8 µM) | > 50 | 25 (≈ 95.5 µM) | 25 (≈ 95.5 µM) | 25 (≈ 95.5 µM) | 12.5 (≈ 47.8 µM) | – | – | – | – | – | – | – | MIC [6]: 12.5 µg/mL (≈ 47.8 µM)
5 | COC(=O)[C@H](C)n1sc2ccccc2c1=O | 12 (≈ 50.6 µM) | > 50 | > 2 | 2.7 (≈ 11.4 µM) | > 50 | 12.2 (≈ 51.4 µM) | 2 (≈ 8.43 µM) | 8.4 (≈ 35.4 µM) | > 50 | 12.5 (≈ 52.7 µM) | 3 (≈ 12.6 µM) | 25 (≈ 105 µM) | 0.87 (≈ 3.67 µM) | > 50 | 1.9 (≈ 8.01 µM) | > 50 | 2.9 (≈ 12.2 µM) | 1.4 (≈ 5.9 µM) | 6.4 (≈ 27 µM) | > 50 | IC50 [1]: 11.4 µg/mL (≈ 48 µM); IC50 [13]: 2 µg/mL (≈ 8.43 µM); IC50 [16]: 0.84 µg/mL (≈ 3.54 µM)
6 | COC(=O)[C@@H](NC(=O)[C@H](C(C)C)n1sc2ccccc2c1=O)C(C)C | > 50 | > 50 | > 2 | > 50 | > 50 | > 50 | > 50 | > 50 | > 50 | > 50 | > 50 | > 50 | > 50 | > 50 | > 50 | > 50 | > 50 | > 50 | > 50 | > 50 | IC50 [1]: > 50 µg/mL; IC50 [12]: > 50 µg/mL; IC50 [13]: > 50 µg/mL; IC50 [14]: > 50 µg/mL; IC50 [16]: > 50 µg/mL
7 | Cc1ccc(-n2sc3ccccc3c2=O)cc1 | 1.7 (≈ 7.04 µM) | > 50 | 1.66 | 2.4 (≈ 9.95 µM) | > 50 | 1 (≈ 4.14 µM) | 1.5 (≈ 6.22 µM) | 1 (≈ 4.14 µM) | > 50 | 0.6 (≈ 2.49 µM) | 1.07 (≈ 4.43 µM) | 13.3 (≈ 55.1 µM) | 0.75 (≈ 3.11 µM) | > 50 | 1.3 (≈ 5.39 µM) | > 50 | 0.9 (≈ 3.73 µM) | 1.2 (≈ 4.97 µM) | 0.6 (≈ 2.49 µM) | > 50 | CC50 at 72 h [5]: 19.9 µM; IC50 [12]: 0.4 µg/mL (≈ 1.66 µM); IC50 [13]: 0.6 µg/mL (≈ 2.49 µM); IC50 [14]: 4.1 µg/mL (≈ 17 µM); selectivity ratio [15]: 12
8 | O=c1c2ccccc2sn1-c1ccccc1I | 25 (≈ 70.8 µM) | > 50 | > 2 | 25 (≈ 70.8 µM) | > 50 | 25 (≈ 70.8 µM) | 25 (≈ 70.8 µM) | 12.5 (≈ 35.4 µM) | > 50 | 25 (≈ 70.8 µM) | 12.5 (≈ 35.4 µM) | 50 (≈ 142 µM) | 25 (≈ 70.8 µM) | – | – | – | – | – | – | – | MIC [6]: 12.5 µg/mL (≈ 35.4 µM)
9 | C[C@@H](c1ccccc1)n1sc2ccccc2c1=O | 0.4 (≈ 1.57 µM) | > 50 | > 2 | 1 (≈ 3.92 µM) | > 50 | 1.6 (≈ 6.27 µM) | 2.9 (≈ 11.4 µM) | 8.5 (≈ 33.3 µM) | > 50 | 2.1 (≈ 8.22 µM) | 10.2 (≈ 39.9 µM) | 6.5 (≈ 25.5 µM) | 1.9 (≈ 7.44 µM) | > 50 | 0.5 (≈ 1.96 µM) | > 50 | 0.4 (≈ 1.57 µM) | 1 (≈ 3.92 µM) | 4.6 (≈ 18 µM) | > 50 | IC50 [1]: 0.7 µg/mL (≈ 2.74 µM); IC50 [12]: 0.7 µg/mL (≈ 2.74 µM); IC50 [13]: 6.8 µg/mL (≈ 26.6 µM); IC50 [14]: 0.4 µg/mL (≈ 1.57 µM); IC50 [16]: 1 µg/mL (≈ 3.92 µM)
